From paper PMC3472128 (Structure (London, England : 1993), 2012) come the findings set out here.

The test system of one experiment is Smurf2. The experiment can be described thus: NMR, Smad7 peptide binding to Smurf2. The note with it: triple resonance NMR; 285 K/298 K. Set-up: species or system human.
In experiment [1] the test system is Nedd4L WW2-WW3 mutant constructs (bind only one PY site). The experiment can be described thus: ITC, Smad7 peptide vs Nedd4L WW2-WW3 mutant constructs. The experiment is classed as binding, human. The note with it: two WW2-WW3 mutant constructs that bind only one PY site. For orientation: Isothermal titration calorimetry measures the heat released or taken up as one component is titrated into another.

For experiment [2], the target named is Nedd4L WW2 domain Lys378/Arg380 to Glu (Homo sapiens, UniProt Q96PU5, K398E/R400E). The experiment can be described thus: ITC, Smad7 peptide vs Nedd4L WW2 double mutant. The experiment is classed as binding.
Chain of Nedd4L WW2 domain Lys378/Arg380 to Glu (Q96PU5 384-423 K398E/R400E): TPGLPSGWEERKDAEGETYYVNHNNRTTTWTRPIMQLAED
Experiment [3] concerns the target T1, Smurf2 WW2-WW3 (Homo sapiens, UniProt Q9HAU4). The experiment can be described thus: ITC, Smad7 peptide vs Smurf2 WW2-WW3 pair. The experiment is classed as binding. In outline:
(§1)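 Nano ITC was run at 5, 15 and 25 °C, in Tris and in ammonium acetate at pH 7. Kd and stoichiometry come from fits. Each run was done at least three times with two protein expression batches.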

The test system of experiment [4] is Smurf1 WW1. The experiment can be described thus: ITC, Smad7 peptide vs Smurf1 WW1. The format is binding, human.
For experiment [5], the target named is T2, Smurf1 WW1-WW2 (Homo sapiens, UniProt Q9HCE7).
T2 sequence (Q9HCE7 233-314 isoform Q9HCE7-2): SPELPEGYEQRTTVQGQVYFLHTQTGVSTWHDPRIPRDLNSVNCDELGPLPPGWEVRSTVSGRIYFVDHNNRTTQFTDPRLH
The experiment can be described thus: ITC, Smad7 peptide vs Smurf1 WW1-WW2 pair. The format is binding. In outline: as §1

Another experiment deals with Smurf1 WW1-WW2 Arg243Ala. The experiment can be described thus: ITC, Smad7 peptide vs Smurf1 WW1-WW2 Arg243Ala. The experiment is classed as binding, human.
For experiment [6], the target named is Nedd4L WW2 domain Lys378Glu (Homo sapiens, UniProt Q96PU5, K398E). The experiment can be described thus: ITC, Smad7 peptide vs Nedd4L WW2 Lys378Glu. The experiment is classed as binding.
Chain of Nedd4L WW2 domain Lys378Glu (Q96PU5 384-423 K398E): as the sequence (Q96PU5 384-423 K398E/R400E) above, with E17R counted along it
Experiment [7] has as its system Smurf1 WW1-WW2 Gln247 and Gln249 to Glu. The experiment can be described thus: ITC, Smad7 peptide vs Smurf1 WW1-WW2 Gln247 and Gln249 to Glu. The format is binding, human.
Another experiment concerns Nedd4L WW domains. The experiment can be described thus: ITC, preferred Nedd4L WW domain for Smad7 peptide. The experiment is classed as binding, human.
For the next experiment, the target named is Smurf2 WW3 domain R312E (Homo sapiens, UniProt Q9HAU4, R312E). The experiment can be described thus: ITC, Smad7 peptide vs Smurf2 WW3 R312E. The format is binding.
Chain of Smurf2 WW3 domain R312E (Q9HAU4 297-333 R312E limits assumed): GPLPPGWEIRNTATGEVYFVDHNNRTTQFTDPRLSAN
The target of another experiment is YAP WW1-WW2 pair (Homo sapiens, UniProt P46937). The experiment can be described thus: ITC, YAP WW1-WW2 pair. The experiment is classed as binding.
Chain of YAP WW1-WW2 pair (P46937 163-266 limits assumed): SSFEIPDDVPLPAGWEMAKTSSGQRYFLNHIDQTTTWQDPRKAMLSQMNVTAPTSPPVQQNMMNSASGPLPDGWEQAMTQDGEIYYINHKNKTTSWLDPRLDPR
The target of experiment [8] is Nedd4L WW2 domain Arg380Glu (Homo sapiens, UniProt Q96PU5, R400E). The experiment can be described thus: ITC, Smad7 peptide vs Nedd4L WW2 Arg380Glu. The format is binding.
Chain of Nedd4L WW2 domain Arg380Glu (Q96PU5 384-423 R400E): as the sequence (Q96PU5 384-423 K398E/R400E) above, with E15K counted along it
The target of experiment [9] is T3, Smurf1 WW2 (Homo sapiens, UniProt Q9HCE7). The experiment can be described thus: ITC, Smad7 peptide vs Smurf1 WW2. The experiment is classed as binding.
Experiment [10] has as its target T1, Smurf2 WW2-WW3. The experiment can be described thus: IM-MS, complexes of Smurf2 WW2-WW3 with Smad7 peptide. The format is binding. The note with it: protein concentrations used in ITC (30–50 μM).
The test system of another experiment is Nedd4L WW2-WW3 pair. The experiment can be described thus: ITC, Smad7 peptide vs Nedd4L WW2-WW3 pair. The experiment is classed as binding, human.
Experiment [11] addresses T2, Smurf1 WW1-WW2. The experiment can be described thus: IM-MS, complexes of Smurf1 WW1-WW2 with Smad7 peptide. The experiment is classed as binding. The note with it: protein concentrations used in ITC (30–50 μM).
The subject of the next experiment is Smurf1 WW1-WW2 Gln249Glu. The experiment can be described thus: ITC, Smad7 peptide vs Smurf1 WW1-WW2 Gln249Glu. The experiment is classed as binding, human.
For another experiment, the target named is YAP WW1 domain (Homo sapiens, UniProt P46937). The experiment can be described thus: ITC, Smad7 peptide vs YAP WW1. The experiment is classed as binding.
Chain of YAP WW1 domain (P46937 163-206): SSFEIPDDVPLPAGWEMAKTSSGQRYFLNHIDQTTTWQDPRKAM
Experiment [12] addresses Smurf1 WW2 domain Arg295Glu (Homo sapiens, UniProt Q9HCE7, R321E). The experiment can be described thus: ITC, Smad7 peptide vs Smurf1 WW2 Arg295Glu. The experiment is classed as binding.
In the next experiment the test system is Smurf1 WW1-WW2 Arg243Glu. The experiment can be described thus: ITC, Smad7 peptide vs Smurf1 WW1-WW2 Arg243Glu. The format is binding, human.
For a further experiment, the system named is YAP WW2. The experiment can be described thus: ITC, Smad7 peptide vs YAP WW2. The format is binding, human. The note with it: 15°C, weaker than YAP WW1.
For experiment [13], the system named is Smurf1 WW1. The experiment can be described thus: IM-MS, Smurf1 WW1 dimer population. The experiment is classed as binding, human. In outline: (§2)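 Traveling-wave ion mobility–mass spectrometry was run on the recombinant Smurf WW protein mixed with the Smad7 peptide. Monomer, dimer and trimer species carrying zero to three ligands were assigned by specific ionisation mass and characteristic drift time.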

The target of experiment [14] is four independent Nedd4L WW domains. The experiment can be described thus: ITC, Smad7 peptide vs independent Nedd4L WW domains. The experiment is classed as binding, human. The note with it: each of the four independent WW domains, values shown in Figure 1B only.
Experiment [15] concerns the target T3, Smurf1 WW2. The experiment can be described thus: IM-MS, Smurf1 WW2 dimer population. The format is binding. Put shortly: as §2
Experiment [16] concerns three possible Nedd4L WW-WW pairs. The experiment can be described thus: ITC, Smad7 peptide vs Nedd4L WW-WW pairs. The experiment is classed as binding, human.
Another experiment deals with Smurf1 WW1-WW2 pair. The experiment can be described thus: NMR, Smad7 peptide binding to Smurf1. Details: species or system human. The following applies: triple resonance NMR; 285 K/298 K.
The subject of the next experiment is Smurf2 WW2. The experiment can be described thus: ITC, Smad7 peptide vs Smurf2 WW2. The experiment is classed as binding, human.
Another experiment relates to HA-YAP. The experiment can be described thus: Immunoprecipitation of Smad7 with HA-YAP in HEK293T cells. The experiment is classed as cell-based, human. The following applies: full-length Smad7 wild type or variants with HA-YAP. In outline: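 HEK293T cells were transfected with epitope-tagged constructs (HA-YAP with full-length Smad7 wild type or variants) and treated where indicated with TGF-β1 at 100 pM. Lysates were immunoprecipitated with anti-Flag antibody, then immunoblotted with antibodies against the tags.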

Entries after “also recorded” stand apart in the source; their conditions may differ. Bounds are passed on as bounds.

T1 sequence (Q9HAU4 250-333 limits assumed): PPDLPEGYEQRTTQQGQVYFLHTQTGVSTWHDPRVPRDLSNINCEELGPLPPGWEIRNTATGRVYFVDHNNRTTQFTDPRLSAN
Chain of Smurf1 WW2 domain Arg295Glu (Q9HCE7 303-340 R321E limits assumed): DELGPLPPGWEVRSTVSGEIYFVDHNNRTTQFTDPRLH

Broadly, the Kd is a measure of binding affinity in units of concentration. Low readings indicate a tighter complex, high ones a looser complex. As usually defined, the stoichiometry N is the number of molecules, sites or subunits per partner or assembly. Ac-ELESPPPPYSRYPMD-NH2 [Smad7 peptide]: the “WW domain used for interaction” value is on record as “the WW3 for Smurf2” with Smurf2 and “using the WW2 domain” with Smurf1 WW1-WW2 pair. In [1], the peptide affinity entry was “close to those of the single domains”. For the same substance, the Kd was found to be 27.3 ± 2.2 µM in [2]; 1700 ± 300 nM at Smurf2 WW2-WW3 [3] (affinity (KD), ITC, 15 °C); 1700 ± 300 nM on Smurf1 WW1-WW2 [5] (affinity (KD), ITC, 15 °C, Tris buffer (Figure 1C), at least three times, two protein expression batches); 23.5 ± 1.5 µM in experiment [6]; 34.2 ± 1.6 µM at Smurf2 WW3 domain R312E; 9.8 ± 0.9 µM at YAP WW1-WW2 pair. Further, the dissociation constant Kd in experiment [8] came out at 15.4 ± 3.5 µM; on Smurf1 WW2 [9] it was 4.1 ± 0.6 µM; at YAP WW1 domain, 6.9 ± 0.28 µM; in [12], 48.6 ± 6.4 µM. For the same substance, the stoichiometry is recorded as < 1 at Smurf2 WW2-WW3 [3] (ITC, all temperatures); 0.7 on Smurf1 WW1-WW2 [5] (ITC, 15 °C, Tris buffer); < 1 on Smurf1 WW1-WW2 [5] (ITC, all temperatures); 1 at Smurf1 WW2 [9] (ITC, independent WW2, 15 °C, Tris buffer). In addition, the “affinity increase due to the WW domain pair” value on Smurf2 WW2-WW3 [3] (pair versus Smurf2 WW3 at a given temperature) and on Smurf1 WW1-WW2 [5] (pair versus Smurf1 WW2 at a given temperature) was “about 2 fold” throughout. Besides, the affinity result with Smurf1 WW1 [4] and in the experiment on Smurf2 WW2 was “very low affinity” in each case. For the same substance, the reduction of affinity in the experiment with Smurf1 WW1-WW2 Arg243Ala is 3 fold; in experiment [7] it was 3 fold; in the experiment on Smurf1 WW1-WW2 Gln249Glu, 3 fold; with Smurf1 WW1-WW2 Arg243Glu, 10 fold. Moreover, the “preferred WW domain” value in the experiment on Nedd4L WW domains is “preferentially uses WW2”; at YAP WW1 domain (ITC, 15°C) it was “YAP WW1 domain preferentially binds”. The “affinity, WW1-WW2 pair versus independent WW1” value at YAP WW1-WW2 pair (ITC) is recorded as “binds slightly worse than the isolated WW1”. For the same substance, the “stoichiometry N” value at YAP WW1-WW2 pair (ITC, 15°C) was 1. For the same substance, the species detected result on Smurf2 WW2-WW3 [10] is “dimers with one or with two bound ligands and trimers”; on Smurf1 WW1-WW2 [11] it was “monomeric complexes, protein dimers bound to only one ligand, dimers bound to two ligands and higher order species; also recorded: dimers with one or with two bound ligands and trimers”. Besides, the “stoichiometry (peptide per protein)” value with Nedd4L WW2-WW3 pair is given as “two equivalents of peptide per protein”. Further, the “decrease of binding affinity” value in experiment [12] (R295E versus wild type) is “approximately 8 fold”. The “dissociation constant relative to WW1” value in the experiment with YAP WW2 stood at 9 fold. The “dimer population in the presence of peptide” value in the experiment on Smurf1 WW1 [13] is “unaffected”; at Smurf1 WW2 [15], “reduced”. Also, the dissociation constants result in experiment [14] was “in the μM range”; in experiment [16] (three possible WW-WW pairs, values shown in Figure 1B only), “in the μM range”. Further, in experiment [16] (in vitro, versus single domains), the “effect of domain pairs on affinity” value is on record as “does not increase the affinity in vitro”.
On to “Smad7: full-length protein Smad7 (wild type), flag epitope-tagged, expressed in HEK293T”, for which the “binding to HA-YAP in immunoprecipitation” value with HA-YAP is listed as “binding is observed”.
